Diaphorase inh = inhibits diaphorase or chemically oxidizes, flagging diaphorase assay artifacts; inhibition, % at 20 µM; 190,000 tested, 0.69% active; diaphorase resazurin-to-resorufin fluorescence, NADH, 16 min; bacterial (C. kluyveri) enzyme, not human; AID 1217;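 active means primary screen inhibition at 20 µM above a set limit, cut at about 50% in these data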;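 further: plate controls were DMSO with full reaction for no effect and wells lacking NADH for full effect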
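System: Diaphorase enzyme from Clostridium kluyveri | Amount: Enzyme working solution with 0.14 U/mL diaphorase | Benchmarks: No-NADH positive control and DMSO neutral control | Signal: Fluorescence of resorufin formed from resazurin, Ex 544/Em 590 nm | Schedule: 16-min room-temperature incubation before reading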
L major viab = Leishmania major promastigote growth inhibition; inhibition, % at 10 µM; AID 1063; 200,000 tested, 9% active; Leishmania major promastigotes, resazurin fluorescence viability;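 further: promastigotes grown with compound for 44 hours at 28 °C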
G6PDH CS = inhibits Leuconostoc G6PDH, flagging false hits in G6PDH-based assays; Purified L. mesenteroides G6PDH, diaphorase/resazurin coupled fluorescence, 45 min; inhibition, % at 5 µM; 200,000 tested, 0.12% active
Redox H2O2 prof = compounds producing H2O2 with reducing agent – biochemical, NIH compound library profiling, artefact control for MLSCN library redox annotation, primary screen; 200,000 tested, 0.03% active; activation, % at 10 µM; DTT-dependent redox cycling H2O2, phenol red/HRP absorbance; 100% = 100 µM peroxide control, 0% = buffer;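 active means activation of at least 50% relative to the plate's high and low controls in the primary single-dose screen; inactive means activation below 50%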;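 further: compound incubated with DTT at 0.8 mM final as the reducing agent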
PfG6PD inh = PfG6PD (Plasmodium falciparum) enzyme inhibition; 350,000 tested, 0.78% active; PfGluPho enzyme, NADPH resazurin-diaphorase fluorescence; AID 504690; inhibition, % at 20 µM;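 active means inhibition reaching at least a set limit at 20 µM in the primary screen, cut at about 59% in these data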;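 further: 0% = DMSO wells with substrate and 100% = DMSO wells lacking glucose-6-phosphate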
Diaphorase act = activates diaphorase or chemically reduces, flagging diaphorase assay artifacts; Diaphorase/resazurin coupled assay, resorufin fluorescence, 16 min; stronger effect = higher value; 1 = vehicle wells, 0 = NADH-free wells; activation factor at 20 µM; 190,000 tested, 0.005% active; AID 1229;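 active means diaphorase activity raised at least twofold by the compound at 20 µM; inactive means activation factor below 2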
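Measured by – red resorufin fluorescence at 544/590 nm excitation/emission · Test system – Clostridium kluyveri diaphorase, purified enzyme · Incubation – reaction time 16 min, room temperature · Buffer or medium – 50 mM HEPES pH 7.4 with 4.542 mM MgCl2, 0.005% Tween 20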
An asterisk follows results filed as active; nt = no result given. Only a selection was taken, and hits are over-represented in it overall. Unless noted, no stated cut-off is given here; in the data, active means inhibition above about 50%; inactive means the rest.

SMILES	Diaphorase inh	L major viab	G6PDH CS	Redox H2O2 prof	PfG6PD inh	Diaphorase act
COc1ccc(/C=C/C(=O)c2ccncc2)c2ccccc12	37.4	97.5*	-9.1	-0.1	35.6	0.6
CCn1c2ccccc2c2nc3cc(C(=O)O)ccc3nc21	59.7*	6.0	16.3	-0.7	-7.5	0.4
CCOc1cccc2sc(N(CCCN(C)C)C(=O)c3ccc(S(=O)(=O)N4CCc5ccccc5C4)cc3)nc12	nt	nt	nt	nt	-5.5	nt
Cc1sc2nc(-c3cccnc3)nc(Cl)c2c1-c1ccccc1	-7.8	61.0*	-18.0	0.3	1.4	1.1
COc1ccc(C(=S)N2CCN(c3ccccc3C)CC2)cc1OC	nt	nt	nt	nt	33.9	nt
O=C(NCc1ccccc1)/C(=C/c1ccc(OC(F)F)cc1)c1ccccc1	10.9	46.3	-13.5	0.4	0.3	0.9
O=C(c1ccccc1NS(=O)(=O)c1cccc(C(F)(F)F)c1)N1CCc2ccccc21	14.4	65.5*	-0.2	-0.8	-19.9	0.9
CC(C)OP(=O)(OC(C)C)C(Nc1ccccc1)c1cccc2c1OCO2 (stereo not given)	13.8	-1.0	30.9	0.2	3.1	0.9
O=C(C[n+]1ccccc1)N/N=C/c1ccccc1C(F)(F)F	nt	nt	nt	nt	-4.7	nt
Cn1cnnc1SCC(C)(C)NS(=O)(=O)c1ccc(Cl)cc1	nt	nt	nt	nt	0.2	nt
CC(=O)C1CCC2C3CCC4CC(=O)CCC4(C)C3C=CC12C (stereo not given)	nt	nt	nt	nt	3.2	nt
CCn1c(SCC(=O)c2ccc(O)c(O)c2)nnc1-c1ccc(C)cc1	56.0*	-10.1	-0.3	1.2	-53.5	0.4
CC1CC(C)CN(CC(C)(C)NS(=O)(=O)c2ccc(Cl)cc2)C1 (stereo not given)	3.8	95.2*	-4.4	0.0	-10.7	1
COc1cc(CNCCC2CCOC(C)(C)C2)ccc1O (stereo not given)	7.3	57.3*	5.5	-1.0	1.1	0.9
COc1c(C)cc(C(=O)C2CCCN(Cc3ccc(Oc4ncccn4)cc3)C2)cc1C (stereo not given)	7.3	82.1*	8.4	-0.1	1.2	0.9
COc1ccccc1NC(=O)c1cc(C)nc2ccccc12	63.0*	-3.7	2.6	-0.5	-1.1	0.4
C/C(CC(=O)Nc1ccc(Cl)cc1Cl)=N\NC(=O)c1cnccn1	nt	nt	nt	nt	9.2	nt
Cc1c(F)cccc1NC(=O)c1ccc2c(c1)CCN2S(C)(=O)=O	nt	nt	nt	nt	12.8	nt
COc1cccc(C(=O)COc2cccc(NC(=O)c3ccco3)c2)c1	28.0	39.6	4.5	-1.2	3.3	0.7
COc1cccc(C(=O)N(Cc2cc3cc(C)ccc3[nH]c2=O)CC2CCCO2)c1 (stereo not given)	5.7	75.1*	14.3	-1.8	-15.1	0.9
CC1CN(S(=O)(=O)c2cccc(C(=O)Nc3ccc(N4CCCCC4)cc3)c2)CC(C)O1 (stereo not given)	nt	nt	nt	nt	4.8	nt
CCCCOc1ccccc1C(=O)NNC(=S)NC(=O)c1ccccc1[N+](=O)[O-]	nt	nt	nt	nt	-24.9	nt
CCCNCc1cc(OC)c(OCc2ccccc2)cc1Br	-1.2	38.0	-0.2	0.8	4.0	1
O=C(Nc1cccc(C(F)(F)F)c1)c1ccccc1NC(=O)C1CCCCC1	12.6	57.4*	-10.6	0.2	-0.2	0.9
Cc1ccc(S(=O)(=O)N2Cc3ccccc3CC2C(N)=O)cc1 (stereo not given)	nt	nt	nt	nt	2.9	nt
SMILES	Diaphorase inh	L major viab	G6PDH CS	Redox H2O2 prof	PfG6PD inh	Diaphorase act
COc1cc(OC)c(/C=N/NC(=O)c2ccncc2)c(OC)c1	nt	nt	nt	nt	2.3	nt
CCOc1ccc(Br)cc1S(=O)(=O)NC1=NCCCCC1	nt	nt	nt	nt	-6.9	nt
COC(=O)c1[nH]c(C)c(/C(O)=C2\C(=O)C(=O)N(CCN3CCOCC3)C2c2ccco2)c1C (stereo not given)	nt	nt	nt	nt	-22.3	nt
COc1ccccc1C(=O)CN1C(=O)NC2(CCc3ccccc32)C1=O (stereo not given)	nt	nt	nt	nt	4.4	nt
COc1ccc(O)c(CN2CCC(n3nccc3NC(=O)CCOc3ccccc3)CC2)c1	nt	nt	nt	nt	20.2	nt
COc1ccc(CCNC(=O)[C@@H](NC(=O)N2CC(=O)Nc3ccccc32)C(C)C)cc1OC	nt	nt	nt	nt	0.0	nt
Cn1cnnc1SCC(=O)Nc1nc(-c2ccccc2)cs1	8.4	6.6	4.9	-0.3	-1.6	0.9
COc1cc(C(=O)NCCNc2nc3ccc(C)cc3cc2C#N)cc(OC)c1OC	nt	nt	nt	nt	5.0	nt
CCN(CC)CCCNC(=S)Nc1ccc(Br)cc1	nt	83.4*	13.0	-0.5	0.7	nt
CC1N(O)C(C)(C)C(c2ccccc2)=[N+]1[O-] (stereo not given)	6.0	-7.9	9.6	0.8	-13.2	0.9
COC(=O)C1(C)COP(=O)(NC23CC4CC(CC(C4)C2)C3)OC1 (stereo not given)	nt	nt	nt	nt	-0.8	nt
O=C(CNC(=O)c1ccccc1F)NCc1ccccn1	nt	nt	nt	nt	4.8	nt
CCn1cc(C(=O)OCC(=O)c2cc(C)n(-c3ccccc3)c2C)c(=O)c2ccc(C)nc21	3.0	-3.9	-19.6	-0.3	-8.0	1
COc1ccccc1OCCNc1cc(N2CCCCC2)ccc1[N+](=O)[O-]	15.4	6.8	-13.5	0.1	11.8	0.8
CN(C)S(=O)(=O)c1cc(NC(=O)CN2CCNC(=O)C2)ccc1Cl	0.0	59.9*	4.5	3.1	-1.1	1
Cc1cc(N2CCC(C)CC2)nc(NCc2ccccc2)n1	5.7	85.7*	0.9	-0.2	1.5	0.9
CC1CCN(Cc2nnnn2-c2cccc([N+](=O)[O-])c2)CC1	4.7	-1.6	7.6	0.4	-1.8	1
COc1ccccc1CC(=O)c1ccc(OCc2ccccc2)cc1	nt	nt	nt	nt	10.0	nt
O=C1N(Cc2cccc(Cl)c2)C[C@@H]2C[C@@H](c3ccc4nonc4c3)N3CCC[C@@]123	0.6	59.7*	6.9	-0.8	-1.3	1
Cc1nnc(SCc2cc(=O)[nH]c(Nc3nc(C)c4ccccc4n3)n2)s1	nt	83.5*	nt	3.0	nt	nt
CCOC(=O)C1CCN(C(c2cccnc2)c2c(NC(=O)c3ccco3)sc(C)c2C)CC1 (stereo not given)	5.3	93.4*	4.4	0.0	-15.3	0.9
Cc1ccc(N(CC(O)Cn2nc(C)cc2C)S(=O)(=O)c2ccc3ccccc3c2)cc1 (stereo not given)	15.4	75.8*	-16.3	0.4	17.5	0.8
Clc1ccccc1OCCCn1ccnc1	nt	nt	nt	nt	-5.3	nt
COc1ccc(NC(=S)NCCN2CCC(C)CC2)cc1Cl	15.9	69.4*	4.0	-1.4	57.6	0.8
Cc1ccc(SCc2nc(N)nc(Nc3ccccc3C)n2)c(C)c1	5.9	60.0*	10.8	1.3	26.1	0.9
Cc1ccc(-n2nnc3c(SCC(=O)NCc4ccco4)ncnc32)cc1	57.3*	18.6	0.0	3.1	-6.3	0.4
